Compound activity as filed in PubChem BioAssay.
T cruzi repl – blocks replication of Trypanosoma cruzi; inhibition, % (concentration not given with the values); actives 1.4% (n = 300,000); AID 1885; T. cruzi beta-gal in NIH3T3, luminescence, 90 h;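 active = mean inhibition across valid replicates above about 55%, limit read from the data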;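 also: signal also drops with host cell toxicity which is not excluded here; higher percent means less beta-gal luminescence so fewer parasites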
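System: NIH/3T3 fibroblasts plus reporter T. cruzi. Medium: DMEM plus 2% FBS. Probe or stimulus: 5000 reporter trypomastigotes per well. Compound: single 50 nL compound addition per well in DMSO. Incubation: co-culture of at least 90 h after 3 h attachment. Detection: GalScreen β-gal luminescence, detergent lysis, 60 min. Evaluation: parasite load inhibition, %.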
MEKK2mut PB1 HTS – signal of MEK5 binding to mutant human MEKK2 PB1 domain. bead flow cytometry, Alexa488-MEK5 binding to MEKK2 mutant. percent response, % at 10 µM. actives 0.35% (n = 290,000); in the data active = percent response above about 24%, passing the limit was not always enough
HCV NS3 hel inh – inhibitors of Hepatitis C virus NS3 helicase. AID 1800. inhibition, % at 10.9 µM. actives 0.56% (n = 290,000). NS3 helicase DNA unwinding, Cy5 molecular beacon fluorescence;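 active = inhibition above the mean of all tested compounds plus 3 SD, set per campaign, cut at about 35% in these data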
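System: NS3 helicase fragment of HCV / Schedule: 1 h at 25 °C / Control set: DMSO alone as 0% and 110 µM thioflavine S as 100% / Reagent: Cy5/quencher beacon DNA duplex and ATP to start / Technique: Cy5 fluorescence / Replication: singlicate / Evaluation: % inhibition of end-to-start signal ratio versus controls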
MEKK2wt PB1 HTS – raises or lowers MEK5 binding to wildtype human MEKK2 PB1 domain | AID 1531 | bead flow cytometry, Alexa488-MEK5 binding to MEKK2 WT; actives lie on both sides | actives 1.1% (n = 290,000) | binding response (% of control), % at 10 µM | Q9Y2U5; in the data active = binding response below about 67% or above about 130%
DNA FID counter – counter-screen for HCV NS3 helicase inhibitors: DNA intercalator displacement; AID 1845; inhibition, % at 7.9 µM; actives 0.17% (n = 290,000); DNA fluorescent intercalator displacement, fluorescence; in the data active = inhibition above about 37%;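 also: higher means more ethidium bromide displaced from hairpin DNA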
MEKK3 PB1 HTS – raises or lowers MEK5 binding to the human MEKK3 PB1 domain; Q99759; bead-based flow cytometry, Alexa488-MEK5 binding to MEKK3; actives lie on both sides; 0 = blocked by unlabeled MEK5, 100 = vehicle; binding response (% of control), % at 10 µM; actives 1.4% (n = 290,000);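 active = binding response more than 3 SD above or below the average of its plate-row segment, actives on both sides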;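 also: Alexa488 bead fluorescence after subtracting the streptavidin-only scavenger bead signal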
Target sequence (Q99759 whole entry, looked up, the tested form may be a part): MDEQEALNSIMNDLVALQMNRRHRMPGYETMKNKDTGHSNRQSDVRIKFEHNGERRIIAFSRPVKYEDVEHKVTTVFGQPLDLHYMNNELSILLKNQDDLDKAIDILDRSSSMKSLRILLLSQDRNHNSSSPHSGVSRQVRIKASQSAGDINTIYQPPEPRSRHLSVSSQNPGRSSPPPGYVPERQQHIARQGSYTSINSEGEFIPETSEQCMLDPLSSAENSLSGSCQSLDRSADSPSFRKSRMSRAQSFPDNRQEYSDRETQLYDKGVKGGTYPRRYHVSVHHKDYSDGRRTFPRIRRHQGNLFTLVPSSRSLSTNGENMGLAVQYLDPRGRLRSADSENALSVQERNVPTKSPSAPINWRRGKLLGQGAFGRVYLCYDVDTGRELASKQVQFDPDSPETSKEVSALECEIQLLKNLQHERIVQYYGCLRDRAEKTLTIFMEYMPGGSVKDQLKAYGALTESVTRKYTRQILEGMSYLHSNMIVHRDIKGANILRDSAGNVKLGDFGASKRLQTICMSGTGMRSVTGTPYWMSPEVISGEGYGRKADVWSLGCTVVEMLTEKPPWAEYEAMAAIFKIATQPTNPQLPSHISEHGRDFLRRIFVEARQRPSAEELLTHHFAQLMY
MEKK2wt confirm – raises or lowers MEK5 binding to wildtype human MEKK2, retest. bead flow cytometry, Alexa488-MEK5 binding to MEKK2 WT; actives lie on both sides. shares compounds with MEKK3 PB1 HTS. AID 1892. actives 2.4% (n = 5,900). binding response (% of control), % at 10 µM; in the data active = binding response below about 16% or above about 210%; inactive = in between
MEKK2mut-MEK5 – signal of MEK5 binding to mutant human MEKK2, retest; percent response, % at 10 µM; bead flow cytometry, Alexa488-MEK5 binding to MEKK2 mutant; actives 2% (n = 5,900); shares compounds with MEKK3 PB1 HTS; in the data active = percent response mostly above about 71%, no sharp cut-off; inactive = mostly below about 38%;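 also: higher means compound restores mutant binding toward wildtype level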
MEKK3-MEK5 inh – MEKK3-MEK5 PB1 inhibition, single concentration confirmation; shares compounds with MEKK3 PB1 HTS; bead flow cytometry, Alexa488-MEK5 binding to MEKK3; active compounds read low; binding response (% of control), % at 10 µM; actives 1.8% (n = 5,900); AID 1894;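 active = binding response below 72% of control, or above a set upper limit, though filed actives all read lower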;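 also: lower values mean stronger disruption of MEK5 binding to MEKK3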
Each line names hits and unclear results; the compound was inactive in the other large screens (follow-up assays come after a bar, where shown); [ ] = another dose, or the depositor's remark. Compounds with a hit are over-represented: about 4.1% of the library has one in this group of screens.

O=c1[nH]c(-c2ccccc2)nn1-c1ccc(Br)cc1Br	none
COc1ccc(NC(=O)CS(=O)CC(=O)Nc2cccnc2)cc1 (stereo unspecified)	none
Cc1cccc(C)c1NC(=S)N(C)CCc1ccccn1	MEKK3 PB1 HTS 129.0 | MEKK2wt confirm inactive | MEKK2mut-MEK5 inactive | MEKK3-MEK5 inh inactive
COc1cc(S(=O)(=O)N(Cc2ccc(C)cc2)Cc2ccco2)ccc1-n1cnnn1	none
CCN(c1ccccc1)S(=O)(=O)c1cc(NC(=O)Nc2ccccc2C#N)ccc1Cl	MEKK3 PB1 HTS 133.0 | MEKK2wt confirm inactive | MEKK2mut-MEK5 inactive | MEKK3-MEK5 inh inactive
Cc1cccc(OCC(=O)N/N=C/c2ccccc2C(=O)O)c1	MEKK3 PB1 HTS 132.0 | MEKK2wt confirm inactive | MEKK2mut-MEK5 inactive | MEKK3-MEK5 inh inactive
COc1ccc(CNC(=O)CN(Cc2ccc(F)cc2)C(=O)c2csnn2)cc1	MEKK3 PB1 HTS 148 | MEKK2wt confirm inactive | MEKK2mut-MEK5 inactive | MEKK3-MEK5 inh inactive
Cc1ccc(S(=O)(=O)N=Nc2c(O)[nH]c3ccccc23)cc1	MEKK3 PB1 HTS 126.0 | MEKK2wt confirm inactive | MEKK2mut-MEK5 inactive | MEKK3-MEK5 inh inactive
CN(C)c1ccc(C(=O)n2nnc3ccccc32)cc1	MEKK2wt PB1 HTS -7.0[inhibitor], MEKK3 PB1 HTS 1.0[inhibitor] | MEKK2wt confirm inactive | MEKK2mut-MEK5 inactive | MEKK3-MEK5 inh inactive
CCN1/C(=C/C=C/C=C/C=C/c2sc3ccccc3[n+]2CC)Sc2ccccc21	MEKK2wt PB1 HTS 72.0[inhibitor], MEKK3 PB1 HTS 30.0[inhibitor] | MEKK2wt confirm inactive | MEKK2mut-MEK5 inactive | MEKK3-MEK5 inh 61.0
COCCN(C(=O)CC1C(=O)NCCN1Cc1ccc(-c2ccccc2)cc1)C(C)C (stereo unspecified)	none
O=C(O)CN1CCN(Cc2ccc(Cl)cc2)C1=O	none
Cc1ccc(-c2nc(CN3CCN(C(=O)C4CCCO4)CC3)cs2)cc1 (stereo unspecified)	none
Cc1nc(COC(=O)c2ccc(CO)cc2)cs1	MEKK2wt PB1 HTS 0.0[inhibitor], MEKK3 PB1 HTS 0.0[inhibitor] | MEKK2wt confirm inactive | MEKK2mut-MEK5 inactive | MEKK3-MEK5 inh inactive
O=C(CCCCCN1C(=O)c2cccc3cccc(c23)C1=O)NCc1cccnc1	MEKK3 PB1 HTS 49.0[inhibitor] | MEKK2wt confirm inactive | MEKK2mut-MEK5 inactive | MEKK3-MEK5 inh inactive
O=C(NCCN1CCN(Cc2ccccc2)CC1)c1ccc(CS(=O)(=O)c2ccc(Br)cc2)o1	none
COc1cc2c(C(=O)NCCCOC(C)C)cn(CC(C)C)c(=O)c2cc1OC	MEKK3 PB1 HTS 81.0[inhibitor] | MEKK2wt confirm inactive | MEKK2mut-MEK5 inactive | MEKK3-MEK5 inh inactive
c1ccc(Nc2nc(NCc3ccco3)c3ccccc3n2)cc1	MEKK2wt PB1 HTS 174.0 | MEKK2wt confirm inactive | MEKK2mut-MEK5 inactive | MEKK3-MEK5 inh inactive
CCOCC(=O)Nc1nc2ccc(OC)cc2s1	MEKK3 PB1 HTS 81.0[inhibitor] | MEKK2wt confirm inactive | MEKK2mut-MEK5 inactive | MEKK3-MEK5 inh inactive
COc1ccc(N2CCN(Cc3cc(=O)c(OCC(=O)NC4CCCC4)co3)CC2)cc1	none (no result: MEKK2mut PB1 HTS, HCV NS3 hel inh, MEKK2wt PB1 HTS, DNA FID counter, MEKK3 PB1 HTS)
O=C(NCCc1ccccc1)C(NS(=O)(=O)c1cccc2nsnc12)c1ccccc1 (stereo unspecified)	none
Cc1nnc(Sc2cc(C(=O)NCCCN(C)Cc3ccccc3)c3ccccc3n2)s1	T cruzi repl 63.8, MEKK3 PB1 HTS 131.0 | MEKK2wt confirm inactive | MEKK2mut-MEK5 inactive | MEKK3-MEK5 inh inactive
Cc1ccc(S(=O)(=O)N2CCN(C(=O)c3cc4c(C)nn(-c5ccccc5C)c4s3)CC2)cc1	none
C/C=C1\COC(C(=O)NCCCN2CCCC2=O)(C(F)(F)F)C=C1C=C(C)C (stereo unspecified)	MEKK3 PB1 HTS 78.0[inhibitor] (no result: HCV NS3 hel inh, DNA FID counter) | MEKK2wt confirm inactive | MEKK2mut-MEK5 inactive | MEKK3-MEK5 inh inactive
O=C(Nc1nccs1)c1cn(-c2ccccc2)nc1-c1ccccc1	none
CCCCN(C(=O)Nc1ccc(OCC)cc1)C1CCN(C(C)=O)CC1	MEKK2wt PB1 HTS -1.0[inhibitor] | MEKK2wt confirm inactive | MEKK2mut-MEK5 inactive | MEKK3-MEK5 inh inactive
COC(=O)N/N=C/c1cc(N=Nc2ccccc2)ccc1O	none
COc1ccc(CNC(=O)COc2ccc(S(=O)(=O)N3CCOCC3)cc2C)cc1	none
NCCNc1cc(N2CCCC2)ccc1[N+](=O)[O-]	none
Cc1ccc2c(c1)c(N=NC(N)=S)c(O)n2Cc1ccccc1	none
Cc1ccc(CN2CCN(CC(=O)NCCCN3CCN(c4ccc(F)cc4)CC3)C2=O)cc1	MEKK2mut PB1 HTS 24 | MEKK2wt confirm inactive | MEKK2mut-MEK5 inactive | MEKK3-MEK5 inh inactive
CCCC(=O)C1=C(O)C(C(=O)OC)C(C)(C)CC1=NCCc1ccc(OC)c(OC)c1 (stereo unspecified)	MEKK3 PB1 HTS 72.0[inhibitor] | MEKK2wt confirm inactive | MEKK2mut-MEK5 inactive | MEKK3-MEK5 inh inactive
CC[n+]1c(/C=C2/C=C(C)CC(C)C2)sc2ccccc21 (stereo unspecified)	none
COc1ccc(Cc2c(C)nc(N)nc2Cl)cc1	none
CCN(CC)CCN(C(=O)c1ccc(S(=O)(=O)N(C)C2CCCCC2)cc1)c1nc2c(C)cccc2s1	none
C#CCOCCOCCOCCNc1nc(N2CCN(C(=O)[C@H]([C@@H](C)CC)n3cc([C@@H](N)CO)nn3)CC2)nc(N2CCN(C(=O)[C@H]([C@@H](C)CC)n3cc([C@@H](N)Cc4ccc(O)cc4)nn3)CC2)n1	MEKK2wt PB1 HTS 134 | MEKK2wt confirm inactive | MEKK2mut-MEK5 inactive | MEKK3-MEK5 inh inactive
COc1ccc(N2CCN(S(=O)(=O)CCNC(=O)C3CCCCC3)CC2)cc1	none
Cc1nn(CCCC(=O)NCCc2ccccc2)c(=O)c2nccn12	none
CN1CCN(/N=C/c2ccc(N(c3ccccc3)c3ccccc3)cc2)CC1	MEKK2wt PB1 HTS 153.0 | MEKK2wt confirm inactive | MEKK2mut-MEK5 inactive | MEKK3-MEK5 inh inactive
CCc1ccc(C(=O)NNc2ccc(S(N)(=O)=O)cc2)cc1	MEKK2wt PB1 HTS 186 | MEKK2wt confirm inactive | MEKK2mut-MEK5 inactive | MEKK3-MEK5 inh inactive
O=C(Cn1cnc2cc([N+](=O)[O-])ccc2c1=O)Nc1cccc2ccccc12	none
Brc1cc2c(cc1C1Nc3ccccc3C3C=CCC31)OCO2 (stereo unspecified)	MEKK3 PB1 HTS 67[inhibitor] | MEKK2wt confirm inactive | MEKK2mut-MEK5 inactive | MEKK3-MEK5 inh inactive
